Converted amounts (≈) assume the structure as drawn.

In data set [1] the test system is Streptococcus pneumoniae. Nature of the data set: Antibacterial activity against fluoroquinolone resistance Streptococcus pneumoniae SP3765. The class given is functional.
In another data set the test system is Haemophilus influenzae. The experiment in a line: Antibacterial activity against Haemophilus influenzae HI3542. The data set is classed as functional. The following applies: HI-3542.
Data set [2] deals with Voltage-gated inwardly rectifying potassium channel KCNH2 (Homo sapiens, UniProt Q12809). The experiment in a line: Displacement of [3H]dofetilide from human ERG by fliter binding assay.
For the next data set, the system named is Moraxella catarrhalis. Nature of the data set: Antibacterial activity against Moraxella catarrhalis BC-3531. The data set is classed as functional.
Data set [3] concerns Staphylococcus aureus. The experiment in a line: Antibacterial activity against Staphylococcus aureus UC76. The data set is classed as functional.
Data set [4] concerns Staphylococcus aureus. Nature of the data set: Antibacterial activity against Staphylococcus aureus SA2552. The class given is functional.
The test system of data set [5] is Streptococcus pneumoniae. The experiment in a line: Antibacterial activity against Streptococcus pneumoniae SV1. The data set is classed as functional.
The target in another data set is hERG (KCNH2) (Homo sapiens, UniProt Q12809). Nature of the data set: Displacement of [3H]dofetilide from human ERG at 300 uM. The conditions noted are these: probe [3H]dofetilide. An outline of the steps: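 Radioligand filter-binding assay measuring displacement of [3H]-dofetilide from the hERG channel, run as in a patent protocol.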
Another data set concerns Rattus norvegicus. Nature of the data set: AUC in rat at 1 mg/kg, iv. The data set is classed as ADME, organism-based, Plasma. The conditions noted are these: in vivo. On the set-up: dose 1 mg/kg, route intravenous.
The nature of data set [6]: Clearance in rat at 1 mg/kg, iv. The data set is classed as ADME, organism-based. Also on record: dose 1 mg/kg, route intravenous. The conditions noted are these: in vivo.
Data set [7] can be described thus: Volume of distribution in rat at 1 mg/kg, iv. The class given is ADME, organism-based. On the set-up: dose 1 mg/kg, route intravenous. The conditions noted are these: in vivo, read-out: Vdss.
The nature of data set [8]: Half life in rat at 1 mg/kg, iv. On the set-up: dose 1 mg/kg, route intravenous. The conditions noted are these: in vivo. The class given is ADME, organism-based.
A short description of data set [9]: Cmax in rat at 5 mg/kg, po. The data set is classed as ADME, organism-based. On the set-up: dose 5 mg/kg, route oral. The following applies: in vivo.
Data set [10] is described as follows: Bioavailability in rat at 5 mg/kg, po. The class given is ADME, organism-based. The conditions noted are these: in vivo.

Voltage-gated inwardly rectifying potassium channel KCNH2, sequence (Q12809 whole entry): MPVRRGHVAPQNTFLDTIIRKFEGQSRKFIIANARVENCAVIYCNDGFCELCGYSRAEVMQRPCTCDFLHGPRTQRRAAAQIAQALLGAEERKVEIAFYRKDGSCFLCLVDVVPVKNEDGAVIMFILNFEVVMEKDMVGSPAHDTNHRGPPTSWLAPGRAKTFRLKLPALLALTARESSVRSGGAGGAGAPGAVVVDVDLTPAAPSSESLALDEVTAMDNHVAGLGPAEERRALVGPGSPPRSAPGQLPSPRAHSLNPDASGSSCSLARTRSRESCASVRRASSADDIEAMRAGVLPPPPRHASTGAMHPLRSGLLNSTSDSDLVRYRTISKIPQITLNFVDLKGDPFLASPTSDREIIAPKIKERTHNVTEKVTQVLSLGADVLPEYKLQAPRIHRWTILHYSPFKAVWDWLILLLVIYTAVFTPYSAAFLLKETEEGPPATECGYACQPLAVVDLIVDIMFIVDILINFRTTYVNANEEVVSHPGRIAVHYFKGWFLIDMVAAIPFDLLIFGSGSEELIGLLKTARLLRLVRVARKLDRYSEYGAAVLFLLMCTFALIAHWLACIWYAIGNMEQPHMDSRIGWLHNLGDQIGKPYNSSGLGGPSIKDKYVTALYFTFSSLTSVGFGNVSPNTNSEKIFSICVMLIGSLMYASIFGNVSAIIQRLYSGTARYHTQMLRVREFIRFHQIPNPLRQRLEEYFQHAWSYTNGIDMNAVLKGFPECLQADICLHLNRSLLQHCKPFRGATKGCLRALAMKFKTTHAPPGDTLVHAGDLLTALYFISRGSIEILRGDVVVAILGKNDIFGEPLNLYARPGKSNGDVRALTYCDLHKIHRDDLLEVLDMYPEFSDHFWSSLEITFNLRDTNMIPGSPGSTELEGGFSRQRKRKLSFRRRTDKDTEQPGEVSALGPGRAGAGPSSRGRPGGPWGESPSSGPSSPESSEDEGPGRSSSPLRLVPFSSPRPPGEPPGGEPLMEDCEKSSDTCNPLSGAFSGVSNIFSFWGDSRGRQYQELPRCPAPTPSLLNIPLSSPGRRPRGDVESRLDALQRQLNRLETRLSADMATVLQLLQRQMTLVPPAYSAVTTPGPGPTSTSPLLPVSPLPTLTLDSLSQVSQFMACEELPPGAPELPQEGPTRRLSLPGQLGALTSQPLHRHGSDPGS
hERG (KCNH2), sequence (Q12809 whole entry): as above

As to `Cc1c(N2CC[C@@H]([C@H](C)NCCC#N)C2)c(F)cc2c(=O)c(C(=O)O)cn(C3CC3)c12`, the MIC was 0.06 µg/mL (≈ 0.141 µM) in the data set on Streptococcus pneumoniae [1]; 0.03 µg/mL (≈ 0.0703 µM) in the data set on Haemophilus influenzae; 0.015 µg/mL (≈ 0.0352 µM) against Moraxella catarrhalis; 0.002 µg/mL (≈ 0.00469 µM) against Staphylococcus aureus [3]; 0.008 µg/mL (≈ 0.0188 µM) with Staphylococcus aureus [4]; 0.008 µg/mL (≈ 0.0188 µM) in the data set with Streptococcus pneumoniae [5]. Moreover, the Ki in [2] is 72 µM.

`COc1c(N2CC[C@@H]([C@@H](N)CC#N)C2)c(F)cc2c(=O)c(C(=O)O)cn(C3CC3)c12`: the MIC stood at 0.125 µg/mL (≈ 0.302 µM) in the data set on Streptococcus pneumoniae [1]; 0.008 µg/mL (≈ 0.0193 µM) in the data set on Haemophilus influenzae; 0.03 µg/mL (≈ 0.0724 µM) against Moraxella catarrhalis; 0.001 µg/mL (≈ 0.00241 µM) in the data set on Staphylococcus aureus [3]; 0.002 µg/mL (≈ 0.00483 µM) with Staphylococcus aureus [4]; 0.008 µg/mL (≈ 0.0193 µM) in the data set with Streptococcus pneumoniae [5]. In [2], the Ki was greater than 150 µM. The compound further came in with an inhibition at 300 µM on hERG (KCNH2) of 29%.

In the case of `Cc1c(N2CC(C)(CN)C2)c(F)cc2c(=O)c(C(=O)O)cn(C3CC3)c12`, the MIC stood at 2 µg/mL (≈ 5.56 µM) with Streptococcus pneumoniae [1]; 0.015 µg/mL (≈ 0.0417 µM) against Haemophilus influenzae; 0.06 µg/mL (≈ 0.167 µM) against Moraxella catarrhalis; 0.06 µg/mL (≈ 0.167 µM) against Staphylococcus aureus [3]; 0.06 µg/mL (≈ 0.167 µM) with Staphylococcus aureus [4]; 0.06 µg/mL (≈ 0.167 µM) in the data set with Streptococcus pneumoniae [5]. The AUC with Rattus norvegicus worked out at 2.5 ug/hr.ml. The same compound gave a clearance in data set [6] of 33 mL/min/kg. For the same compound, the Vd in [7] was determined as 2.5 L/kg. Further, the half-life in [8] is 1.3 h. In addition, the Cmax in data set [9] is 300 ng/mL. Moreover, in [10], the bioavailability is 18%.

With `COc1c(N2CC[C@@H]([C@H](C)NCCC#N)C2)ccc2c(=O)c(C(=O)O)cn(C3CC3)c12`, the MIC against Streptococcus pneumoniae [1] came to 2 µg/mL (≈ 4.71 µM); with Haemophilus influenzae it was 0.5 µg/mL (≈ 1.18 µM); in the data set on Moraxella catarrhalis it was 1 µg/mL (≈ 2.36 µM); with Staphylococcus aureus [3], 0.03 µg/mL (≈ 0.0707 µM); in the data set on Staphylococcus aureus [4], 0.125 µg/mL (≈ 0.294 µM); with Streptococcus pneumoniae [5], 0.25 µg/mL (≈ 0.589 µM).

For the compound `CCC1(CNCCC#N)CN(c2c(F)cc3c(=O)c(C(=O)O)cn(C4CC4)c3c2C)C1`, the MIC worked out at 2 µg/mL (≈ 4.69 µM) in the data set with Streptococcus pneumoniae [1]; 0.06 µg/mL (≈ 0.141 µM) with Haemophilus influenzae; 0.25 µg/mL (≈ 0.586 µM) in the data set on Moraxella catarrhalis; 0.03 µg/mL (≈ 0.0703 µM) with Staphylococcus aureus [3]; 0.03 µg/mL (≈ 0.0703 µM) against Staphylococcus aureus [4]; 0.125 µg/mL (≈ 0.293 µM) against Streptococcus pneumoniae [5]. Besides, the Ki in data set [2] is greater than 150 µM. The compound further displayed an AUC in the data set with Rattus norvegicus of 6.5 ug/hr.ml. The clearance in data set [6] turned out to be 13 mL/min/kg. The Vd in [7] is 1 L/kg. Also, in data set [8], the half-life is 1.4 h. In addition, in data set [9], the Cmax is 2600 ng/mL. Further, in data set [10], the bioavailability amounted to 92%. Moreover, at hERG (KCNH2), the inhibition at 300 µM came out at 25%.

For the compound `O=C(O)c1cn(C2CC2)c2cc(N3CCNCC3)c(F)cc2c1=O` [CIPROFLOXACIN], the MIC against Streptococcus pneumoniae [1] is 16 µg/mL (≈ 48.3 µM); against Haemophilus influenzae it was 0.008 µg/mL (≈ 0.0241 µM); in the data set with Moraxella catarrhalis it was 0.03 µg/mL (≈ 0.0905 µM); in the data set on Staphylococcus aureus [4], 1 µg/mL (≈ 3.02 µM).

For the compound `COc1c(N2CC[C@@H]([C@H](C)N)C2)c(F)cc2c(=O)c(C(=O)O)cn(C3CC3)c12`, the MIC against Streptococcus pneumoniae [1] came out at 0.03 µg/mL (≈ 0.077 µM); against Haemophilus influenzae it was 0.004 µg/mL (≈ 0.0103 µM); in the data set with Moraxella catarrhalis it was 0.015 µg/mL (≈ 0.0385 µM); with Staphylococcus aureus [3], 0.002 µg/mL (≈ 0.00514 µM); against Staphylococcus aureus [4], 0.008 µg/mL (≈ 0.0205 µM); in the data set on Streptococcus pneumoniae [5], 0.004 µg/mL (≈ 0.0103 µM).

As for `CC1COc2c(N3CC[C@@H]([C@@H](N)CC#N)C3)c(F)cc3c(=O)c(C(=O)O)cn1c23` (some centres not stated), the MIC against Streptococcus pneumoniae [1] amounted to 0.125 µg/mL (≈ 0.312 µM); with Haemophilus influenzae, 0.008 µg/mL (≈ 0.02 µM); against Moraxella catarrhalis it was 0.125 µg/mL (≈ 0.312 µM); in the data set with Staphylococcus aureus [3] it was 0.008 µg/mL (≈ 0.02 µM); against Staphylococcus aureus [4], 0.06 µg/mL (≈ 0.15 µM); in the data set on Streptococcus pneumoniae [5], 0.015 µg/mL (≈ 0.0375 µM). For the same compound, the Ki in data set [2] is greater than 150 µM. On hERG (KCNH2), this compound returned an inhibition at 300 µM of 22%.

For the compound `C[C@H]1COc2c(N3CCN(C)CC3)c(F)cc3c(=O)c(C(=O)O)cn1c23.C[C@H]1COc2c(N3CCN(C)CC3)c(F)cc3c(=O)c(C(=O)O)cn1c23.O` [LEVOFLOXACIN], the MIC is 0.015 µg/mL against Haemophilus influenzae, 0.06 µg/mL with Moraxella catarrhalis, 0.125 µg/mL in the data set with Staphylococcus aureus [3] and 0.5 µg/mL in the data set on Staphylococcus aureus [4]. The inhibition at 300 µM on hERG (KCNH2) worked out at 10%.

In the case of `CN[C@@H](CC#N)[C@@H]1CCN(c2c(F)cc3c(=O)c(C(=O)O)cn4c3c2OCC4C)C1` (some centres not stated), the MIC was 2 µg/mL (≈ 4.83 µM) against Streptococcus pneumoniae [1]; 0.03 µg/mL (≈ 0.0724 µM) in the data set with Haemophilus influenzae; 0.25 µg/mL (≈ 0.603 µM) against Moraxella catarrhalis; 0.06 µg/mL (≈ 0.145 µM) in the data set with Staphylococcus aureus [3]; 0.125 µg/mL (≈ 0.302 µM) with Staphylococcus aureus [4]; 0.125 µg/mL (≈ 0.302 µM) in the data set on Streptococcus pneumoniae [5]. In data set [2], the Ki is greater than 150 µM. In addition, the inhibition at 300 µM at hERG (KCNH2) turned out to be 19%.

Regarding `Cc1c(N2CC[C@@H]([C@H](C)N)C2)c(F)cc2c(=O)c(C(=O)O)cn(C3CC3)c12`, the MIC against Streptococcus pneumoniae [1] turned out to be 0.03 µg/mL (≈ 0.0803 µM); against Haemophilus influenzae, 0.004 µg/mL (≈ 0.0107 µM); against Moraxella catarrhalis, 0.015 µg/mL (≈ 0.0402 µM); with Staphylococcus aureus [3] it was 0.002 µg/mL (≈ 0.00536 µM); against Staphylococcus aureus [4], 0.03 µg/mL (≈ 0.0803 µM); with Streptococcus pneumoniae [5], 0.002 µg/mL (≈ 0.00536 µM).

As for `CC1COc2c(N3CC[C@@H]([C@H](C)N)C3)c(F)cc3c(=O)c(C(=O)O)cn1c23` (some centres not stated), the MIC with Streptococcus pneumoniae [1] amounted to 0.25 µg/mL (≈ 0.666 µM); in the data set on Haemophilus influenzae it was 0.008 µg/mL (≈ 0.0213 µM); against Moraxella catarrhalis, 0.06 µg/mL (≈ 0.16 µM); against Staphylococcus aureus [3], 0.015 µg/mL (≈ 0.04 µM); in the data set on Staphylococcus aureus [4], 0.125 µg/mL (≈ 0.333 µM); against Streptococcus pneumoniae [5] it was 0.03 µg/mL (≈ 0.0799 µM). The compound further yielded a Ki in data set [2] greater than 100 µM. This compound yielded an inhibition at 300 µM at hERG (KCNH2) of 35%.
